According to paper PMC4206694 (Journal of Medicinal Chemistry, 2014):

How the values were obtained:
CYP2C8 = target: T1, CYP2C8 (Homo sapiens, UniProt P10632); assay: Cytochrome P450 inhibition, CYP2C8; format: in vitro ADME
T1 sequence (P10632 1-490): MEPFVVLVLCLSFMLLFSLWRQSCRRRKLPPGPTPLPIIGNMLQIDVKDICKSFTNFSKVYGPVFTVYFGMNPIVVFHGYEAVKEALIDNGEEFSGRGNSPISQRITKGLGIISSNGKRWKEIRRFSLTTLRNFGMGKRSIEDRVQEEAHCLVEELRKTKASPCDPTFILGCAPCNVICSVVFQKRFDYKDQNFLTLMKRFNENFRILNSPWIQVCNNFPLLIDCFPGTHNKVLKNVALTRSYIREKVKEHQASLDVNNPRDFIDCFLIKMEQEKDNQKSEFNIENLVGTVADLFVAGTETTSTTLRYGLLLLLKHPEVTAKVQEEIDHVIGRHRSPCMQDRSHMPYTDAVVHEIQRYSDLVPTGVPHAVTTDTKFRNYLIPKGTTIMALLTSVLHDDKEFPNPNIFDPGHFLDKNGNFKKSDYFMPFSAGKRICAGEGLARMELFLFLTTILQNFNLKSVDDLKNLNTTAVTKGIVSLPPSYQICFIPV

CYP3D6 = CYP3D6 (Homo sapiens, UniProt P10635); assay: Cytochrome P450 inhibition, CYP3D6; format: in vitro ADME
CYP3D6, sequence (P10635 whole entry): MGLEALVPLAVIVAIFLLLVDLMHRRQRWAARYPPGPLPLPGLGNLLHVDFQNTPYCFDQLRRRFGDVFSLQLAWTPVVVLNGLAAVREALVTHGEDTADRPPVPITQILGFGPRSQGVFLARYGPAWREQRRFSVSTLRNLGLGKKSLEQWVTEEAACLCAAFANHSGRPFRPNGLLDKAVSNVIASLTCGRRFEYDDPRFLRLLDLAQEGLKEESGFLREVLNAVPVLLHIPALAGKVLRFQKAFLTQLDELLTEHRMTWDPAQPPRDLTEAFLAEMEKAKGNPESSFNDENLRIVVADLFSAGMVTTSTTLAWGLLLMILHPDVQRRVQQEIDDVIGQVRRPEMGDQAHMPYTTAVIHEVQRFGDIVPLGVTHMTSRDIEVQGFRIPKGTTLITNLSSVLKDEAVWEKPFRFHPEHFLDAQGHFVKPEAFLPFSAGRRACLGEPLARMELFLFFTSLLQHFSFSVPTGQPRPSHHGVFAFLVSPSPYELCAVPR

CYP3A4 = CYP3A4 (Homo sapiens, UniProt P08684); assay: Cytochrome P450 inhibition, CYP3A4; format: in vitro ADME
CYP3A4, sequence (P08684 whole entry): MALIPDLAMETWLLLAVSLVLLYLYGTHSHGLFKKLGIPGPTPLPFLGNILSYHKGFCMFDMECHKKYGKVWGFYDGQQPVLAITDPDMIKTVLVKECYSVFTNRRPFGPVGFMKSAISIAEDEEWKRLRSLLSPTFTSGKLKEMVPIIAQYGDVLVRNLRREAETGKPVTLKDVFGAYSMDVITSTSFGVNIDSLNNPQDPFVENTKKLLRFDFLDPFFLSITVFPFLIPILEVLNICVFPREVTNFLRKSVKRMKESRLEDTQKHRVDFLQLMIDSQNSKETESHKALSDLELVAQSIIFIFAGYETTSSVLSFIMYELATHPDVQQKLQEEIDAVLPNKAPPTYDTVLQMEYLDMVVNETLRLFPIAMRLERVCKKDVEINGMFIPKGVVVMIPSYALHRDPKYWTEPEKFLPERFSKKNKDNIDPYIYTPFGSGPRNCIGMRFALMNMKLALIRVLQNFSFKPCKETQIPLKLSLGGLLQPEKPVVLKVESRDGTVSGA

[1] = test system: dopaminergic neurons within the SNc; assay: MPTP model of Parkinson's disease; format: in vivo, mouse; conditions: BID, 21 days after MPTP; for rescue of TH+ neurons: 10 mg kg^–1 day^–1, IP
Procedure, shortened: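 Adult male C57Bl/6 mice, individually housed 1 week, received free-base MPTP 30 mg/kg/day IP for 5 days. Compound or vehicle was started on day 6, 24 h after the last MPTP dose, and given twice daily for 21 days. After perfusion and fixation in 4% paraformaldehyde, every fourth section through striatum and SNc was stained for tyrosine hydroxylase. TH+ cells were counted blinded; mean ± SEM.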

CYP2C9 = CYP2C9 (Homo sapiens, UniProt P11712); assay: Cytochrome P450 inhibition, CYP2C9; format: in vitro ADME
CYP2C9, sequence (P11712 whole entry): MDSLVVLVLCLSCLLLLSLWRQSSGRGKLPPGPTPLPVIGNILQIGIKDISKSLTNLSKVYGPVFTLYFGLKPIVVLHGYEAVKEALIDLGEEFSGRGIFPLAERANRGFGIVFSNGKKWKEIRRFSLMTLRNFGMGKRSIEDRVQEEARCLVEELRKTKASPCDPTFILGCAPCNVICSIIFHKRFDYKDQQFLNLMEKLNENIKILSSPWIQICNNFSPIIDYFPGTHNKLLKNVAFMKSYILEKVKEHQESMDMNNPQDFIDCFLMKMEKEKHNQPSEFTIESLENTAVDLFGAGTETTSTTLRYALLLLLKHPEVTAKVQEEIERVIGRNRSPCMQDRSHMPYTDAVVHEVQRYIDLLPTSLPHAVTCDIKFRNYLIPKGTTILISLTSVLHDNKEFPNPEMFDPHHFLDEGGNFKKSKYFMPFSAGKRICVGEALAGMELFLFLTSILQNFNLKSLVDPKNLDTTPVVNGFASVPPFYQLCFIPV

μ-opioid receptor = μ-opioid receptor (Homo sapiens, UniProt P35372); assay: Psychoactive Drug Screening Program competition binding, μ-opioid receptor; conditions: read-out: IC50 μ-opioid receptor; ligand displacement, PDSP
μ-opioid receptor, sequence (P35372 whole entry, species assumed): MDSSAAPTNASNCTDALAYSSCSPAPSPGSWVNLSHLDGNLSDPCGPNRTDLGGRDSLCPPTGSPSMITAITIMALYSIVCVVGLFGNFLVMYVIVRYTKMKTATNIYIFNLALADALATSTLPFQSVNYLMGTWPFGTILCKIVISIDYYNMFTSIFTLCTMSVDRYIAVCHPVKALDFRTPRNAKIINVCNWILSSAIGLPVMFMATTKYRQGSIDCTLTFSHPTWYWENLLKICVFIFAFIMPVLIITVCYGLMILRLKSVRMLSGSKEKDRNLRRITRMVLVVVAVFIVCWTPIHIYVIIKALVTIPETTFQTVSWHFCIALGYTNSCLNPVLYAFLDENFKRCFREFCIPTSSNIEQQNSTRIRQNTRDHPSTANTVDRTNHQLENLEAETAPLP

[2] = Pharmacokinetic analysis, plasma and brain levels; format: in vivo, mouse; conditions: single time point (6 h) after IP 1, 3, 10 or 30 mg/kg, Figure S3
Procedure, shortened: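 Compound in 5% DMSO/10% cremophor EL/85% D5W (pH 7.2) was dosed to adult mice (0.2 mL total). Mice were killed by CO2. Plasma came from ACD-treated blood spun at 9300g. Brains were rinsed in PBS and homogenized in 3 volumes of PBS. Plasma or lysate (100 μL) was precipitated with 200 μL acetonitrile/0.15% formic acid and spun at 13120g for 5 min. Supernatant was analysed by HPLC/MS/MS.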

[3] = test system: newborn hippocampal neurons; assay: In vivo hippocampal neuroprotection assay; parameters: species or system mouse; conditions: for number of surviving newborn hippocampal neurons (BrdU+ cells): ICV 10 μM, Figure 1
Procedure, shortened: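 Adult (12-week) wild-type […] mice, environmentally deprived, four per group. Compound was infused ICV into the left lateral ventricle by implanted osmotic minipump (0.5 μL/h, 7 days) or given IP twice daily. BrdU 50 mg/kg/day IP for 6 days; perfused 24 h after last BrdU. Anti-BrdU staining after formamide/SSC and HCl unmasking. BrdU+ SGZ/dentate cells counted contralaterally, every fifth section, normalized to dentate gyrus volume.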

CYP2B6 = target: T2, CYP2B6 (Homo sapiens, UniProt P20813); assay: Cytochrome P450 inhibition, CYP2B6; format: in vitro ADME
T2 sequence (P20813 1-491): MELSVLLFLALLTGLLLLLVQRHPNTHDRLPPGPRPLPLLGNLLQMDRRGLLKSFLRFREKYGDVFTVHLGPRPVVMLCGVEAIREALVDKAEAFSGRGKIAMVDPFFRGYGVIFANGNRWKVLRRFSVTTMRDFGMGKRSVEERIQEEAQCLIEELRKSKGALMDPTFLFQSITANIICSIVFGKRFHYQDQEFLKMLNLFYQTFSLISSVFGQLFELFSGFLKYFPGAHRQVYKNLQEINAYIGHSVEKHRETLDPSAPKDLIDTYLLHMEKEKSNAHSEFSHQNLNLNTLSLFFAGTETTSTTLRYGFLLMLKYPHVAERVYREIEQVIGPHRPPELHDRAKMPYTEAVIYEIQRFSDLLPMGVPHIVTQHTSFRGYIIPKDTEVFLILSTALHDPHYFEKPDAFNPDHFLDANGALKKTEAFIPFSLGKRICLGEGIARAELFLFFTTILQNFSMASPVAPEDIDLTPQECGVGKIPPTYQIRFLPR

[4] = test system: motor neurons in the spinal cord; conditions: cited from earlier work
[5] = test system: dopaminergic neurons within the SNc; conditions: cited from earlier work
[6] = cited from earlier work
[7] = cited from earlier work; remark: listed apart in the source
[8] = test system: newborn hippocampal neurons; conditions: cited from earlier work
[9] = cited from earlier work; remark: listed apart in the source
[10] = test system: cerebral cortical neurons; conditions: cited from earlier work
[11] = Long-term treatment tolerability; format: in vivo

Compound: COc1cccc(NC[C@H](F)Cn2c3ccc(Br)cc3c3cc(Br)ccc32)n1 [(−)-15, (S)-N-(3-(3,6-Dibromo-9H-carbazol-9-yl)-2-fluoropropyl)-6-methoxypyridin-2-amine]
- CYP2C8 sensitivity (CYP2C8): insensitive
- CYP3D6 sensitivity (CYP3D6): insensitive
- CYP3A4 sensitivity (CYP3A4): insensitive
- neuroprotective activity in MPTP model (enantiomers) ([1]; IP, Figure 3): strongly protective
- CYP2C9 sensitivity (CYP2C9): insensitive
- IC50 (μ-opioid receptor): 8.2 µM
- plasma and brain concentrations compared with racemic 15 [2]: indistinguishable
- enantiomer-specific neuroprotective activity in mouse model of neurogenesis ([3]; pure enantiomers dosed ICV 7 days, Figure 2): highly active
- CYP2B6 sensitivity (CYP2B6): insensitive

Compound: OC(CNc1ccccc1)Cn1c2ccc(Br)cc2c2cc(Br)ccc21 (stereo not drawn) [compound 1]
- motor neuron cell death in spinal cord of G93A SOD1 transgenic mice [4]: minimize motor neuron cell death in the spinal cord
- protection of neurons in the substantia nigra, MPTP mouse model [5]: protect neurons in the substantia nigra
- neuroprotective effect in age-related cognitive decline [6]: neuroprotective effects
- neuroprotective effect in retinal degeneration [7]: neuroprotective effects
- number of surviving newborn hippocampal cells ([8]; unbiased in vivo screen, 1 week): approximately doubled
- antidepressant effect [9]: antidepressant activity

Compound: COc1cccc(NCC(F)Cn2c3ccc(Br)cc3c3cc(Br)ccc32)c1 (stereo not drawn) [compound 2]
- motor neuron cell death in spinal cord of G93A SOD1 transgenic mice [4]: minimize motor neuron cell death in the spinal cord
- protection of neurons in the substantia nigra, MPTP mouse model [5]: protect neurons in the substantia nigra
- rescue of TH+ neurons [1]: around 75%
- dose showing significant neuroprotective effect in MPTP model ([1]; IP): 5 mg kg^–1 day^–1
- activity in the in vivo hippocampal neuroprotection assay ([8]; previous studies): substantially improved the activity
- protection of cerebral cortical neurons, moderate fluid percussion TBI [10]: protect rat cerebral cortical neurons
- antidepressant effect [9]: exert antidepressant effects
- impact on weight, behavior, or appearance ([11]; up to 40 mg kg^–1 day^–1 for 21 days): no negative impact on the weight, behavior, or appearance

Compound: [N-]=[N+]=NCC(F)Cn1c2ccc(Br)cc2c2cc(Br)ccc21 (stereo not drawn) [compound 11, 9-(3-Azido-2-fluoropropyl)-3,6-dibromo-9H-carbazole]
- number of surviving newborn hippocampal neurons (BrdU+ cells) ([3]; 7 days): inactive

Compound: Cl.NCC(F)Cn1c2ccc(Br)cc2c2cc(Br)ccc21 (stereo not drawn) [compound 12, 3-(3,6-Dibromo-9H-carbazol-9-yl)-2-fluoropropan-1-amine]
- number of surviving newborn hippocampal neurons (BrdU+ cells) ([3]; 7 days): increase in the number of BrdU+ cells compared with vehicle

Compound: COc1cccc(NCC(F)Cn2c3ccc(Br)cc3c3cc(Br)ccc32)n1 (stereo not drawn) [compound 15, N-(3-(3,6-Dibromo-9H-carbazol-9-yl)-2-fluoropropyl)-6-methoxypyridin-2-amine]
- rescue of TH+ neurons [1]: over 85%
- dose showing significant neuroprotective effect in MPTP model ([1]; IP): 1 mg kg^–1 day^–1
- number of surviving newborn hippocampal neurons (BrdU+ cells) ([3]; 7 days): approximately doubled
- dose at which active in hippocampal neuroprotection ([3]; IP, 7 days): 1 mg kg^–1 day^–1
- dose at which ceiling of efficacy is reached in hippocampal neuroprotection ([3]; IP, 7 days): 10 mg kg^–1 day^–1
- impact on weight, behavior, or appearance ([11]; up to 10 mg kg^–1 day^–1 for 21 days): no negative impact on the weight, behavior, or appearance

Compound: NCC(O)Cn1c2ccc(Br)cc2c2cc(Br)ccc21 (stereo not drawn) [compound 16, 1-Amino-3-(3,6-dibromo-9H-carbazol-9-yl)propan-2-ol]
- number of surviving newborn hippocampal neurons (BrdU+ cells) ([3]; 7 days): increase in the number of BrdU+ cells compared with vehicle

Compound: COc1cccc(NCC(O)Cn2c3ccc(Br)cc3c3cc(Br)ccc32)n1 (stereo not drawn) [compound 17, 1-(3,6-Dibromo-9H-carbazol-9-yl)-3-((6-methoxypyridin-2-yl)amino)propan-2-ol]
- number of surviving newborn hippocampal neurons (BrdU+ cells) ([3]; 7 days): increase in the number of BrdU+ cells compared with vehicle
